Assays:
Assay type in all cases: functional
NCI-H23 = experiment: Growth inhibition of human NCI-H23 cells after 48 hrs
Method in brief: (§1)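 NCI ~60-line screen. Cells were grown in RPMI 1640 with 5% FBS and 2 mM L-glutamine and plated at 5000–40000 cells/well. After a 24 h preincubation, five drug concentrations from DMSO stocks were added for 48 h at 37 °C. Cells were TCA-fixed, stained with SRB and read at 515 nm. GI50 was taken from time-zero and control absorbances and reported as pGI50.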

MDA-MB-435 = experiment: Growth inhibition of human MDA-MB435 cells after 48 hrs; conditions: MDA-MB-435, 48 h; method in brief: as §1
T47D = experiment: Growth inhibition of human T47D cells after 48 hrs
Method in brief: (§2)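 NCI 60-line screen: cells in RPMI 1640 with 5% FBS and 2 mM L-glutamine, plated at 5000–40000 cells/well, grown 24 h (37 °C, 5% CO₂), then exposed to five 10-fold or ½-log dilutions (DMSO stock) for 48 h. Fixed with TCA (final 10% for adherent cells, 16% for suspension cells), then SRB stained with absorbance at 515 nm. GI50 from percentage growth relative to time-zero and control wells.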

OVCAR-3 = experiment: Growth inhibition of human OVCAR-3 cells after 48 hrs; conditions: OVCAR-3, 48 h; method in brief: as §1
U-251 = experiment: Growth inhibition of human U251 cells after 48 hrs; conditions: U-251, 48 h; method in brief: as §2
A549 = experiment: Growth inhibition of human A549 cells after 48 hrs; conditions: A549, 48 h; method in brief: as §1
CCRF-CEM = experiment: Growth inhibition of human CCRF-CEM cells after 48 hrs; method in brief: as §1
EKVX = experiment: Growth inhibition of human EKVX cells after 48 hrs; method in brief: as §1
HOP-92 = experiment: Growth inhibition of human HOP92 cells after 48 hrs; conditions: HOP-92, 48 h; method in brief: as §1
SK-OV-3 = experiment: Growth inhibition of human SKOV3 cells after 48 hrs; conditions: SK-OV-3, 48 h; method in brief: as §2
NCI/ADR-RES = experiment: Growth inhibition of human NCI/ADR-RES cells after 48 hrs; method in brief: as §1
RXF 393 = experiment: Growth inhibition of human RXF393 cells after 48 hrs; conditions: RXF 393, 48 h; method in brief: as §1
SF-268 = experiment: Growth inhibition of human SF268 cells after 48 hrs; conditions: SF-268, 48 h; method in brief: as §1
TK-10 = experiment: Growth inhibition of human TK10 cells after 48 hrs; conditions: TK-10, 48 h; method in brief: as §2
Malme-3M = experiment: Growth inhibition of human MALME3M cells after 48 hrs; method in brief: as §1
MDA-MB-231 = experiment: Growth inhibition of human MDA-MB-231 cells after 48 hrs; conditions: MDA-MB-231, 48 h; method in brief: as §1
COLO 205 = experiment: Growth inhibition of human COLO205 cells after 48 hrs; conditions: COLO 205, 48 h; method in brief: as §1
RPMI-8226 = experiment: Growth inhibition of human RPMI8226 cells after 48 hrs; conditions: RPMI-8226, 48 h; method in brief: as §1
SF-295 = experiment: Growth inhibition of human SF295 cells after 48 hrs; conditions: SF-295, 48 h; method in brief: as §1
HCT-15 = experiment: Growth inhibition of human HCT15 cells after 48 hrs; conditions: HCT-15, 48 h; method in brief: as §1
A498 = experiment: Growth inhibition of human A498 cells after 48 hrs; conditions: A498, 48 h; method in brief: as §1
UACC-257 = experiment: Growth inhibition of human UACC257 cells after 48 hrs; conditions: UACC-257, 48 h; method in brief: as §2
NCI-H322M = experiment: Growth inhibition of human NCI-H322M cells after 48 hrs; method in brief: as §1
UO-31 = experiment: Growth inhibition of human UO31 cells after 48 hrs; conditions: UO-31, 48 h; method in brief: as §2
OVCAR-8 = experiment: Growth inhibition of human OVCAR8 cells after 48 hrs; conditions: OVCAR-8, 48 h; method in brief: as §1
786-0 = experiment: Growth inhibition of human 786-0 cells after 48 hrs; conditions: 786-0, 48 h; method in brief: as §1
NCI-H460 = experiment: Growth inhibition of human NCI-H460 cells after 48 hrs; conditions: NCI-H460, 48 h; method in brief: as §1
HCT-116 = experiment: Growth inhibition of human HCT116 cells after 48 hrs; conditions: HCT-116, 48 h; method in brief: as §1
SN12C = experiment: Growth inhibition of human SN12C cells after 48 hrs; method in brief: as §2
SK-MEL-5 = experiment: Growth inhibition of human SK-MEL5 cells after 48 hrs; conditions: SK-MEL-5, 48 h; method in brief: as §1
M14 = experiment: Growth inhibition of human M14 cells after 48 hrs; conditions: M14, 48 h; method in brief: as §1
[1] = Growth inhibition of human HS578T cells after 48 hrs; conditions: Hs-578T; method in brief: as §1
CAKI-1 = experiment: Growth inhibition of human CAKI1 cells after 48 hrs; conditions: CAKI-1, 48 h; method in brief: as §1
[2] = read-out: Log LC50 (the source's name) (converted)

With `Cn1c2ccccc2c2c(=O)n(CCCC(=O)NCCc3c[nH]cn3)c3c(-c4ccccc4)nnn3c21` the TGI (NCI-H23; Homo sapiens, NCI-H23, 48 h, read-out: pTGI (converted)) was 46.8 µM, the CC50 (NCI-H23; [2]) was 13.2 µM and the GI50 (MDA-MB-435) was 10.2 µM. For the same compound, the LC50 (MDA-MB-435) was 39.8 µM, the TGI (MDA-MB-435; read-out: pTGI (converted)) was 20 µM and the GI50 (T47D) was 10.5 µM. For the same compound, the CC50 (T47D; [2]) was over 50.1 µM, the TGI (T47D; read-out: pTGI (converted)) was 25.1 µM and the GI50 (OVCAR-3) was 8.32 µM. The LC50 (OVCAR-3) was 31.6 µM, the TGI (OVCAR-3; read-out: pTGI (converted)) was 16.2 µM and the GI50 (U-251) was 9.55 µM. It also gave an LC50 (U-251) of 36.3 µM, a TGI (U-251; read-out: pTGI (converted)) of 18.6 µM and a GI50 (A549) of 12.9 µM. The CC50 (A549; [2]) was 45.7 µM, the TGI (A549; read-out: pTGI (converted)) was 24 µM and the GI50 (CCRF-CEM) was 1510 nM. For the same compound, the LC50 (CCRF-CEM) was over 50.1 µM, the TGI (CCRF-CEM; read-out: pTGI (converted)) was over 50.1 µM and the GI50 (EKVX) was 10 µM. The LC50 (EKVX) was over 50.1 µM, the TGI (EKVX; read-out: pTGI (converted)) was 24 µM and the GI50 (HOP-92) was 1350 nM. For the same compound, the LC50 (HOP-92) was 44.7 µM, the TGI (HOP-92; read-out: pTGI (converted)) was 5.5 µM and the GI50 (SK-OV-3) was 10.2 µM. For the same compound, the LC50 (SK-OV-3) was 33.9 µM, the TGI (SK-OV-3; read-out: pTGI (converted)) was 18.6 µM and the GI50 (NCI/ADR-RES) was over 50.1 µM. For the same compound, the LC50 (concentration killing 50% of cells) (NCI/ADR-RES) was over 50.1 µM, the TGI (NCI/ADR-RES; read-out: pTGI (converted)) was over 50.1 µM and the GI50 (RXF 393) was 7.41 µM. For the same compound, the LC50 (RXF 393) was 44.7 µM, the TGI (RXF 393; read-out: pTGI (converted)) was 18.2 µM and the GI50 (SF-268) was 11.7 µM. For the same compound, the CC50 (SF-268; [2]) was over 50.1 µM, the TGI (SF-268; read-out: pTGI (converted)) was 31.6 µM and the GI50 (TK-10) was 4.79 µM. It also gave an LC50 (TK-10) of 26.9 µM, a TGI (TK-10; read-out: pTGI (converted)) of 11.5 µM and a GI50 (Malme-3M) of 7.59 µM. For the same compound, the LC50 (Malme-3M) was 37.2 µM, the TGI (Malme-3M; read-out: pTGI (converted)) was 16.6 µM and the GI50 (MDA-MB-231) was 9.33 µM. It also gave an LC50 (concentration killing 50% of cells) (MDA-MB-231) of 37.2 µM, a TGI (MDA-MB-231; read-out: pTGI (converted)) of 18.6 µM and a GI50 (COLO 205) of 8.51 µM. It also gave an LC50 (COLO 205) of 44.7 µM, a TGI (COLO 205; read-out: pTGI (converted)) of 19.5 µM and a GI50 (RPMI-8226) of 10.5 µM. The LC50 (RPMI-8226) was over 50.1 µM, the TGI (RPMI-8226; read-out: pTGI (converted)) was 28.8 µM and the GI50 (SF-295) was 9.12 µM. The LC50 (SF-295) was 34.7 µM, the TGI (SF-295; read-out: pTGI (converted)) was 17.8 µM and the GI50 (HCT-15) was 14.5 µM. For the same compound, the LC50 (HCT-15) was over 50.1 µM, the TGI (HCT-15; read-out: pTGI) was 43.7 µM and the GI50 (A498) was 7.59 µM. The CC50 (A498; [2]) was 30.9 µM, the TGI (A498; read-out: pTGI (converted)) was 15.1 µM and the GI50 (UACC-257) was 12 µM. It also gave an LC50 (UACC-257) of 38.9 µM, a TGI (UACC-257; read-out: pTGI (converted)) of 21.4 µM and a GI50 (NCI-H322M) of 11 µM. The LC50 (NCI-H322M) was over 50.1 µM, the TGI (NCI-H322M; read-out: pTGI (converted)) was 29.5 µM and the GI50 (UO-31) was 7.41 µM. It also gave an LC50 (UO-31) of 29.5 µM, a TGI (UO-31; read-out: pTGI (converted)) of 14.8 µM and a GI50 (OVCAR-8) of 10 µM. For the same compound, the LC50 (OVCAR-8) was 42.7 µM, the TGI (OVCAR-8; read-out: pTGI (converted)) was 20.9 µM and the GI50 (786-0) was 2190 nM. For the same compound, the LC50 (786-0) was 26.9 µM, the TGI (786-0; read-out: pTGI (converted)) was 8.13 µM and the GI50 (NCI-H460) was 11 µM. It also gave an LC50 (NCI-H460) of over 50.1 µM, a TGI (NCI-H460; read-out: pTGI (converted)) of 24.5 µM and a GI50 (HCT-116) of 5.89 µM. The LC50 (HCT-116) was 32.4 µM, the TGI (HCT-116; read-out: pTGI (converted)) was 13.8 µM and the GI50 (SN12C) was 8.71 µM. For the same compound, the LC50 (SN12C) was 39.8 µM, the TGI (SN12C; read-out: pTGI (converted)) was 18.6 µM and the GI50 (SK-MEL-5) was 9.12 µM. It also gave an LC50 (SK-MEL-5) of 32.4 µM, a TGI (SK-MEL-5; read-out: pTGI (converted)) of 17 µM and a GI50 (M14) of 12 µM. For the same compound, the LC50 (M14) was 49 µM, the TGI (M14; read-out: pTGI (converted)) was 24.5 µM and the GI50 [1] was 10.5 µM. It also gave an LC50 (50% lethal concentration) [1] of 49 µM, a TGI ([1]; read-out: pTGI (converted)) of 22.4 µM and a GI50 (CAKI-1) of 12 µM. The LC50 (concentration killing 50% of cells) (CAKI-1) was over 50.1 µM and the TGI (CAKI-1; read-out: pTGI (converted)) was 33.1 µM.

From ChEMBL document CHEMBL1142436, “Design and synthesis of 4-substituted indolo[3,2-e][1,2,3]triazolo[1,5-a]pyrimidine derivatives with antitumor activity” (2008)
